Hits are enriched below; roughly 2.1% of the tested compounds scored in any of these assays.
proKLK7 act – activators of human kallikrein-7 zymogen; activation, % at 7 µM; 0.9% of 370,000 active; purified proKLK7, EDANS-DABCYL substrate fluorescence; 100% is mature enzyme control, 0% vehicle;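 active = activation above the mean of all tested compounds plus 3 SD, computed per campaign excluding outliers beyond control limits, cut at about 13% in these data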
Runt-CBFb FRET – blocks binding of human RUNX1 Runt domain to CBFb. Q01196+Q13951. AID 1496. Cerulean-Runt/Venus-CBFb FRET ratio 530/480, 1 h. 0.46% of 220,000 active. inhibition, % at 20 µM;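 active = inhibition over about 50% at 20 µM in the single-dose screen, limit read from the data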
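test system = Cerulean-Runt domain fusion protein, energy donor | probe or stimulus = Venus-CBFb binding partner, 100 nM | incubation = two 1 h room-temperature incubations shielded from light | detection = fluorescence energy transfer, 422 nm excitation, 530/480 nm emission | measure = loss of energy transfer signal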
MEX-5 binding – C. elegans MEX-5 TCR-2 RNA binding activity | Q9XUB2 | MEX-5/FITC-TCR2 RNA binding, fluorescence polarization; hits give low values | activity score (negative = inhibition of binding), % at 10 µM | 0.38% of 300,000 active | AID 1832;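 active = inhibition past about -25% in most replicates, and total fluorescence under double the plate's negative control median, limit read from the data; inconclusive = replicates evenly split on the limit, or fluorescence at least double controls; inactive = too little inhibition in most replicates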
Target sequence (Q9XUB2 whole entry, looked up): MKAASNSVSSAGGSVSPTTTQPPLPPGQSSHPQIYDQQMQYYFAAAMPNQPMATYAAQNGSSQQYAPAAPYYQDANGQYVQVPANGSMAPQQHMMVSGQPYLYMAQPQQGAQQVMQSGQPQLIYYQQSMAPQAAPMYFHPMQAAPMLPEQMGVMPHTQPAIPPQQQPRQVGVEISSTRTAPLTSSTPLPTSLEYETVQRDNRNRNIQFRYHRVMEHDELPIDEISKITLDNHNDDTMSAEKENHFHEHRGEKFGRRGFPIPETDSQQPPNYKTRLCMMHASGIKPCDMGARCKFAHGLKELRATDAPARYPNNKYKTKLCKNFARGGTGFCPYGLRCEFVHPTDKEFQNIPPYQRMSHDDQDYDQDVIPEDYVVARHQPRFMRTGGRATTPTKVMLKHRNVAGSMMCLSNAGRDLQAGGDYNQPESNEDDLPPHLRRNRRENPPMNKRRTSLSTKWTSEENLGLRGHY
Runt-SMMHC FRET – Runt domain-CBFb-SMMHC interaction inhibition; inhibition, % at 20 µM; Cerulean-Runt/Venus-CBFb-SMMHC FRET ratio 530/480, 1 h; 0.74% of 220,000 active;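 active = mean inhibition across duplicate retests at 20 µM reaching about 50%, limit read from the data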;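 note: inhibitors lower the FRET ratio by blocking Runt binding to CBFb-SMMHC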
RanGTP-Impb inh – inhibitors of RanGTP-importin-beta interaction, primary screen, biochemical, FRET, CFP-Ran, YFP-importin-beta, homogeneous. cell-free CFP-Ran/YFP-importin-beta FRET ratio. inhibition, % (test concentration not listed). 1.1% of 300,000 active. AID 2216;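 active = more than half of the replicate wells show a fall in the fluorescence ratio signal beyond about 16%, limit read from the data, passing the limit was not always enough; inconclusive = exactly half of the replicate wells pass the set limit; inactive = fewer than half of replicates pass the limit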
Hits are given with their value; 0 = inactive; ? = inconclusive; - = no result given.

SMILES	proKLK7 act	Runt-CBFb FRET	MEX-5 binding	Runt-SMMHC FRET	RanGTP-Impb inh
O=C(O/N=C1\CCS(=O)(=O)c2sccc21)C1CC1	0	0	0	0	101
CC(C)CN1C(=O)[C@@]2(CC(=O)N(C)C2c2ccccc2)c2cc(-n3cc(CCc4ccccc4)nn3)ccc21 (some centres not stated)	0	-	-	-	-
Cc1cc(Br)cn2c(Cc3ccccc3)c(-c3ccc(C#N)cc3)nc12	0	-	-	-	-
CCCCN(CC)CCNC(=S)Nc1ccc2nc(N3CCN(C)CC3)cc(C)c2c1	0	-	0	-	?
CCCC1Nc2ccc(C(=O)O)cc2C2C=CCC12 (configuration not stated)	-	0	-49	0	0
Cc1ccc2nc3c(cc(C#N)c(=N)n3Cc3cccnc3)c(=O)n2c1	-	-	0	-	94
CCCn1c2ccccc2c2cnn(CC(=O)NCCN(CC)CC)c(=O)c21	0	-	0	-	0
C(=N\NC(=Nc1ccccc1)c1ccccn1)/c1ccccn1	0	0	-54.0	0	0
CC(C)NC(=O)N(C)C[C@@H]1Oc2cc(C#Cc3ccccn3)ccc2S(=O)(=O)N([C@@H](C)CO)C[C@H]1C	0	-	-	-	-
O=C(COc1ccccc1Cl)Nc1ccc(N2CCN(C(=O)c3ccccc3)CC2)cc1	0	-	0	-	0
O=c1ccc2cc(O)c(O)cc2o1	0	0	0	72.6	80.7
NC(=O)c1c(NC(=O)CN2C(=O)NC(Cc3ccccc3)C2=O)sc2c1CCC2 (configuration not stated)	0	0	0	0	0
COC(=O)CCCC1=CC2=CC(=O)C(C)(OC(=O)c3cnc4ccccc4n3)C(=O)C2=CO1 (configuration not stated)	-	-	-66.9	-	0
Cn1ncc(Cl)c1C(=O)N/N=C/c1cccc(OC2CSC2)c1	0	0	-35.8	0	0
O=C1c2ccccc2C(c2nnnn2-c2ccc3c(c2)OCCO3)N1CCc1ccccc1F (configuration not stated)	0	-	-	-	-
COc1ccccc1C1CN(c2ccc(F)cc2F)N=C1c1cccs1 (configuration not stated)	0	0	0	83	0
Oc1csc(Cc2nc(-c3ccccc3F)cs2)n1	0	0	0	0	21.3
CCCCCC(=O)NC1CCCCN(Cc2ccc(C)cc2)C1=O (configuration not stated)	0	-	-	-	-
CCCN1C(=O)c2cccc3c(N4CCCCC4)ccc(c23)C1=O	0	0	-134.7	0	0
Cc1c(/C=N/NC(=O)c2cc(=O)[nH]c(=O)[nH]2)c2ccccn2c1C(=O)c1ccccc1	0	0	-32.8	0	0
CCN(CC(=O)Nc1ccc(NC(C)=O)cc1)C(=O)c1cccc2ccccc12	0	-	-	-	-
N#Cc1c(N)nc2c3c(sc(=N)c2c1N)NC(=O)CC3c1ccccc1 (configuration not stated)	0	0	0	0	118.7
COc1ccc(S(=O)(=O)N(C)C[C@H]2Oc3c(NC(=O)Cc4ccccc4)cccc3C(=O)N([C@H](C)CO)C[C@@H]2C)cc1	0	-	-	-	-
CC12CCC(=O)N1C(C(=O)NNC(=O)c1cccc(Cl)c1)CS2 (configuration not stated)	0	-	0	-	0
CC(=O)Oc1ccc(N2C(=O)C3C4C=CC(CO)(O4)C3C2=O)cc1 (configuration not stated)	0	0	0	0	0
SMILES	proKLK7 act	Runt-CBFb FRET	MEX-5 binding	Runt-SMMHC FRET	RanGTP-Impb inh
COc1cccc(C(O)c2nc(-c3cnn(C)c3)cs2)c1 (configuration not stated)	0	-	-	-	-
COc1cccc2sc3ccc(C#CC4(O)CCCCC4)cc3c(=O)c12	0	-	0	-	49
O=C(NCCO)c1ccc2nc(-c3ccco3)c(-c3ccco3)nc2c1	0	0	-38.7	0	0
O=C1c2cccc3c(N4CCCCC4)ccc(c23)C(=O)N1c1ccccn1	0	0	-68.8	0	0
O=C1c2cnc3nc(SCc4cccc(Cl)c4)nn3c2CC2c3ccccc3CCN12 (configuration not stated)	0	0	0	0	?
CCOC(=O)C1=C(C)NC(C)=C(C(=O)OCC)C1c1cccc(C)n1	0	0	0	0	0
CCN1CCN(C(C(=O)NC2CCCCC2)c2ccnc3ccccc23)CC1 (configuration not stated)	0	-	-	-	-
COc1ccc(/C=C/C(=O)c2ccc(Cl)cc2)c(OC)c1	0	0	0	0	20
O=C(Nc1ccccc1Cl)NC1CCCCCCC1	0	-	-	-	-
COC(=O)C1=CN(Cc2ccc(C)cc2)C=C(C(=O)OC)C1c1ccc(F)c(F)c1	0	-	0	-	?
CCOn1c(=O)c(-c2cccs2)[n+]([O-])c2ccccc21	0	0	0	0	21
CC(=O)Nc1cccc(N/C=C(\C=O)c2nc3ccccc3o2)c1	0	0	0	66	0
Cc1cc(C)c2cc(C#N)c(N3CCCN(C(=S)NCCCN(C)C)CC3)nc2c1	0	-	0	-	35.0

Screening data: PubChem BioAssay, several laboratories
